In publication PMC12676294 (ACS Omega, 2025):

Experiment: Potentiometric titration: protonation constants of the ligands
Assay type: physicochemical
Conditions: T = 25.0 °C; I = 0.1 M KNO3
Procedure, shortened: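 Ligand (about 1 mM, 16 mL) with 5–9 mM HClO4 titrated with carbonate-free NaOH (about 0.1 M) under argon with stirring, at 25.0 ± 0.1 °C in 0.1 M KNO3. Glass electrode calibrated as an H+ concentration probe by Gran's method; pKw fixed at 13.78. Points accepted at drift <0.5 mV/min, pH 2–12, 55–130 points per dataset. Stepwise constants were refined from the titration curves.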

NC(=O)CN1CCNC(=O)c2cccc(n2)C(=O)NCCN(CC(N)=O)CC1 [Py2am, 2-[9-(Carbamoylmethyl)-2,13-dioxo-3,6,9,12,18-pentaazabicyclo[12.3.1]octadeca-1(17),14(18),15-trien-6-yl]acetamide]
Stepwise protonation constant Log K, HL: 5.1 (1)
